# Columns and labels:
# [1] = system: wounded skin of neonatal mice; assay: Detection and distribution of peptide in wounded skin; format: in vivo, mouse; conditions: whole-mount skin, 60 μM, 2 h postwounding, streptavidin (Alexa 594) confocal
# [2] = system: 5 mm excisional wounds on adult CD-1 mice; assay: Full-thickness 5 mm excisional wound closure in adult mice; format: in vivo, mouse
# Method in brief: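 Adult CD-1 mice received 5 mm full-thickness excisional wounds treated with 20% pluronic gel alone (n = 102) or with 60 μM peptide (n = 95). Gel was applied at wounding and again 24 h later. Wounds were imaged under anaesthesia at 1, 4, 7 and 10 days, and area was measured blind to treatment. There were nine independent experiments with 8–16 animals per group. Analysis used t-test with Bonferroni correction.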
# [3] = system: 5 mm excisional wounds on adult CD-1 mice; format: in vivo, mouse; conditions: two blinded observers, vs vehicle
# Method in brief: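 Adult CD-1 mice received full-thickness 5 mm excisional wounds, treated immediately and again at 24 h with 20% pluronic gel with or without 60 μM peptide. Wound images were scored 0–5 by two observers blind to treatment. Redness/swelling was scored at 24 h and 4 days, and appearance/scarring (discoloration, smoothness) at 7 and 10 days. Each wound's score was the mean of both observers. Data came from nine experiments.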
# [4] = system: neutrophils at 2 mm excisional wounds on neonatal mice; assay: Whole-mount myeloperoxidase neutrophil density assay in neonatal wounds; format: in vivo, mouse; conditions: 48 h postwounding
# Method in brief: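 Two-day-old pups were sedated by hypothermia and given bilateral 2 mm punch wounds at least 1 cm apart; one wound per mouse received 60 μM peptide and the other vehicle. For the 48 h harvest, treatment was repeated at 24 h. Myeloperoxidase-positive cells were grid-counted blind. Analysis used Wilcoxon matched-pairs test.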
# [5] = system: neutrophils at adult mouse excisional skin injuries; assay: Neutrophil counts in H&E sections of adult excisional wounds; format: in vivo; conditions: 24 h and 4 days, three treatment and three control wounds, p < 0.01-0.001
# [6] = system: healed excisional wounds of adult mice; assay: Tensile testing to failure of skin strips with healed wounds; format: in vivo, mouse; conditions: 3 months postwounding
# [7] = system: Cx43; assay: Quantitative immunolabeling of Cx43 and ZO-1 in wound epidermis; format: in vivo; conditions: adult mouse wound epidermis, 24 h
# Method in brief: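 Paired peptide-treated and control wounds were taken from the same five adult mice. Peptide was given at 60 μM in 20% pluronic gel. Sections taken 24 h after injury were labelled with Cx43 and ZO-1 antibodies plus DAPI and imaged by laser scanning confocal microscopy. Epidermal Cx43 particle size, numerical density and total immunolabelled area were quantified.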
# [8] = system: second PDZ domain (PDZ2) of zonula occludens (ZO)-1; conditions: cited from earlier work
# [9] = system: Cx43-expressing HeLa cells; conditions: cited from earlier work
# [10] = adult mice, 5 mm excisional wound, 10-day time course, vs controls
sequence,measurement,setting,value
RQPKIWFPNRRKPWKKRPRPDDLEI [ACT1],spread of peptide in tissue after application to wound,[1],could be observed in tissues surrounding the wound edges
same,healed appearance (qualitative),[2]; [10],less discolored appearance
same,swelling / inflammation of wound (qualitative),[2]; [10],less swollen and inflamed
same,experiments with significantly accelerated closure rate,"[2]; nine independent experiments, 8-16 animals per group",eight of the nine experiments
same,scarring/overall appearance score (0-5),[3]; 7 and 10 days postwounding,significantly improved
same,wound redness score (0-5),[3]; 24 h and 4 days postwounding,significantly decreased
same,localisation of neutrophils at wound,[4],frequently sequestered in blood vessels
same,neutrophil density,[5],significant decreases
same,overall appearance of healed wounds,[6],improvement in overall appearance of the healed wounds is maintained
same,apically localized ZO-1 staining proximal to wound edge,[7],reduction appeared to be more pronounced
same,average size of Cx43 particles (GJs),[7]; paired wounds on five mice,significant (p < 0.05) overall increase
same,numerical density of Cx43 particles,[7]; paired wounds on five mice,significantly (p < 0.05) reduced
same,effect on Cx43-ZO-1 interaction,[8],competitively inhibiting the interaction of endogenous Cx43 molecules with ZO-1
same,Cx43 distribution and levels,[9]; Cx43-expressing HeLa cells,redistribution of Cx43 from a detergent-soluble to an insoluble fraction without causing changes in overall levels of the protein
same,GJ aggregate size and number,[9]; Cx43-expressing HeLa cells,increase in the size and decrease in the number of GJ aggregates
same,subcellular targeting of peptide,[9]; HeLa cells,Cytoplasmic targeting

# Source: PMC2720252 (Regenerative medicine, 2009)
